Measured values taken from ChEMBL document CHEMBL1649123, “Erythromycin- and chloramphenicol-induced ribosomal assembly defects are secondary effects of protein synthesis inhibition” (2009).
Values after ≈ are worked out from the molar mass of the structure shown. Active and inactive are the calls of the source. The rule behind the calls is not given here.

Columns and labels:
[1] = tested on: Escherichia coli; test: Inhibition of large ribosomal subunit assembly in Escherichia coli assessed as accumulation of 23S rRNA in 70S and 50S fractions at 7 ug/ml after 2 hrs by sucrose gradient fractionation at 25 degC; assay type: functional, organism-based
Outline: (§1)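 MG1655 grown in 2× YT at 25 or 37°C to A600 0.2, then drug added (final concentration as per line). Incubated 2 h at 25°C or 1 h at 37°C. Freeze-thaw lysis used lysozyme and DNase I. Lysate was run on a 10–25% sucrose gradient in buffer D, pH 8, for 13.5 h at 4°C. Fraction RNA was dot-blotted with 32P-labelled 16S/23S oligonucleotide probes, loading 0.2 pmol 50S-fraction 23S RNA.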

[2] = tested on: Escherichia coli; test: Inhibition of large ribosomal subunit assembly in Escherichia coli assessed as accumulation of 23S rRNA in 40S fraction at 7 ug/ml after 2 hrs by sucrose gradient fractionation at 25 degC; assay type: functional, organism-based; outline: as §1
[3] = tested on: Escherichia coli; test: Inhibition of small ribosomal subunit assembly in Escherichia coli assessed as accumulation of 16S rRNA at 7 ug/ml after 2 hrs by sucrose gradient fractionation at 25 degC; assay type: functional, organism-based; outline: as §1
[4] = tested on: Escherichia coli; test: Inhibition of large ribosomal subunit assembly in Escherichia coli assessed as accumulation of 23S rRNA in 70S and 50S fractions at 7 ug/ml after 1 hr by sucrose gradient fractionation at 37 degC; assay type: functional, organism-based; outline: as §1
[5] = tested on: Escherichia coli; test: Inhibition of large ribosomal subunit assembly in Escherichia coli assessed as accumulation of 23S rRNA in 40S fraction at 7 ug/ml after 1 hr by sucrose gradient fractionation at 37 degC; assay type: functional, organism-based; outline: as §1
[6] = tested on: Escherichia coli; test: Inhibition of small ribosomal subunit assembly in Escherichia coli assessed as accumulation of 16S rRNA at 7 ug/ml after 1 hr by sucrose gradient fractionation at 37 degC; assay type: functional, organism-based; outline: as §1
[7] = tested on: Escherichia coli; test: Inhibition of ribosomal subunit assembly in Escherichia coli assessed as accumulation of partially processed 23S rRNA in 30S, 40S and 50S fractions at 100 ug/ml after 1 hr by primer extension analysis at 37 degC; assay type: functional, organism-based
Outline: (§2)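 Ribosomes from MG1655 drug-treated in 2× YT (1 h at 37°C or 2 h at 25°C from A600 0.2) were separated on 10–25% sucrose gradients. RNA was isolated from fractions by isopropanol precipitation and guanidinium thiocyanate/silica binding. 5′ ends of 23S and 16S rRNA were mapped by reverse transcription from specific primers, alongside sequencing lanes.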

[8] = tested on: Escherichia coli; test: Inhibition of ribosomal subunit assembly in Escherichia coli assessed as accumulation of partially processed 23S rRNA in 30S, 40S and 50S fractions at 7 ug/ml after 1 hr by primer extension analysis at 37 degC; assay type: functional, organism-based; outline: as §2
[9] = tested on: Escherichia coli; test: Inhibition of ribosomal subunit assembly in Escherichia coli assessed as accumulation of partially processed 23S rRNA in 30S, 40S and 50S fractions at 7 ug/ml after 2 hrs by primer extension analysis at 25 degC; assay type: functional, organism-based; outline: as §2
[10] = tested on: Escherichia coli; test: Inhibition of ribosomal subunit assembly in Escherichia coli assessed as accumulation of partially processed 23S rRNA in 30S, 40S and 50S fractions at 100 ug/ml after 2 hrs by primer extension analysis at 25 degC; assay type: functional, organism-based; outline: as §2
[11] = tested on: Escherichia coli; test: Inhibition of ribosomal subunit assembly in Escherichia coli assessed as retardation of 16S rRNA processing at 100 ug/ml after 1 hr by primer extension analysis at 37 degC; assay type: functional, organism-based; outline: as §2
[12] = tested on: Escherichia coli; test: Inhibition of ribosomal subunit assembly in Escherichia coli assessed as retardation of 16S rRNA processing at 7 ug/ml after 1 hr by primer extension analysis at 37 degC; assay type: functional, organism-based; outline: as §2
[13] = tested on: Escherichia coli; test: Inhibition of ribosomal subunit assembly in Escherichia coli assessed as retardation of 16S rRNA processing at 7 ug/ml after 2 hrs by primer extension analysis at 25 degC; assay type: functional, organism-based; outline: as §2
[14] = tested on: Escherichia coli; test: Inhibition of ribosomal subunit assembly in Escherichia coli assessed as retardation of 16S rRNA processing at 100 ug/ml after 2 hrs by primer extension analysis at 25 degC; assay type: functional, organism-based; outline: as §2
[15] = tested on: Escherichia coli; test: Inhibition of ribosomal subunit assembly in Escherichia coli assessed as reduction in mature 23S rRNA at 7 ug/ml; assay type: functional
[16] = tested on: Escherichia coli; test: Inhibition of ribosomal subunit assembly in Escherichia coli assessed as accumulation of assembly-deffective particles between 50S and 20S regions after 10 mins by sucrose gradient fractionation; assay type: functional, organism-based
Outline: (§3)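 Cells grown at 37°C in tryptone/yeast extract/NaCl to A600 0.2, then exposed to erythromycin (final 100 μg/ml) or chloramphenicol (final 7 μg/ml). After 5, 10 or 60 min, pulsed 5 min with [3H]uridine, 2 μCi per 50 ml; some samples chased 5 min with rifampin, final 500 μg/ml. Sucrose gradients cut into 40 fractions; TCA-precipitable radioactivity counted by scintillation.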

[17] = tested on: Escherichia coli; test: Inhibition of ribosomal subunit assembly in Escherichia coli assessed as accumulation of assembly-deffective particles between 50S and 20S regions after 60 mins by sucrose gradient fractionation; assay type: functional, organism-based; outline: as §3
[18] = tested on: Escherichia coli; test: Antimicrobial activity against Escherichia coli at 7 ug/ml after 8 hrs; assay type: functional
Outline: (§4)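 E. coli MG1655 culture growth followed by optical density over 8 h, with the drug-treated culture expressed relative to an untreated control culture.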

[19] = tested on: Escherichia coli; test: Inhibition of large ribosomal subunit assembly in Escherichia coli assessed as accumulation of 23S rRNA in 70S and 50S fractions at 100 ug/ml after 2 hrs by sucrose gradient fractionation at 25 degC; assay type: functional, organism-based; outline: as §1
[20] = tested on: Escherichia coli; test: Inhibition of large ribosomal subunit assembly in Escherichia coli assessed as accumulation of 23S rRNA in 40S fraction at 100 ug/ml after 2 hrs by sucrose gradient fractionation at 25 degC; assay type: functional, organism-based; outline: as §1
[21] = tested on: Escherichia coli; test: Inhibition of small ribosomal subunit assembly in Escherichia coli assessed as accumulation of 16S rRNA at 100 ug/ml after 2 hrs by sucrose gradient fractionation at 25 degC; assay type: functional, organism-based; outline: as §1
[22] = tested on: Escherichia coli; test: Inhibition of large ribosomal subunit assembly in Escherichia coli assessed as accumulation of 23S rRNA in 70S and 50S fractions at 100 ug/ml after 1 hr by sucrose gradient fractionation at 37 degC; assay type: functional, organism-based; outline: as §1
[23] = tested on: Escherichia coli; test: Inhibition of large ribosomal subunit assembly in Escherichia coli assessed as accumulation of 23S rRNA in 40S fraction at 100 ug/ml after 1 hr by sucrose gradient fractionation at 37 degC; assay type: functional, organism-based; outline: as §1
[24] = tested on: Escherichia coli; test: Inhibition of small ribosomal subunit assembly in Escherichia coli assessed as accumulation of 16S rRNA at 100 ug/ml after 1 hr by sucrose gradient fractionation at 37 degC; assay type: functional, organism-based; outline: as §1
[25] = tested on: Escherichia coli; test: Inhibition of ribosomal subunit assembly in Escherichia coli assessed as reduction in mature 23S rRNA at 100 ug/ml; assay type: functional
[26] = tested on: Escherichia coli; test: Inhibition of ribosomal subunit assembly in Escherichia coli assessed as reduction in mature 23S rRNA at 7 ug/ml in presence of E-peptide; assay type: functional
[27] = tested on: Staphylococcus aureus; test: Antimicrobial activity against Staphylococcus aureus UCN18 with A2059G mutation in rrl allele; assay type: functional
Outline: (§5)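 Clinical S. aureus isolates carrying rRNA operon mutations: UCN14 has A2058T in 4 of 5 rrl alleles, UCN17 has A2058G in 4 of 6, and UCN18 has A2059G in 3 of 5. MIC was determined for erythromycin by microbroth dilution in 96-well plates.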

[28] = tested on: Staphylococcus aureus; test: Antimicrobial activity against Staphylococcus aureus UCN14 with A2058T mutation in rrl allele; assay type: functional; outline: as §5
[29] = tested on: Staphylococcus aureus; test: Antimicrobial activity against Staphylococcus aureus UCN17 with A2058G mutation in rrl allele; assay type: functional; outline: as §5
[30] = tested on: Escherichia coli; test: Antimicrobial activity against Escherichia coli at 100 ug/ml after 8 hrs; assay type: functional; outline: as §4

| Structure (SMILES) | inhibition [7] | inhibition [8] | inhibition [9] | inhibition [10] | inhibition [11] | inhibition [12] | inhibition [13] | inhibition [14] | inhibition [16] | inhibition [17] | other results |
| --- | --- | --- | --- | --- | --- | --- | --- | --- | --- | --- | --- |
| O=C(N[C@H](CO)[C@H](O)c1ccc([N+](=O)[O-])cc1)C(Cl)Cl [CHLORAMPHENICOL] | Active | Active | Active | Active | Active | Active | Active | Active | Active | Active | inhibition [1]: Active; inhibition [2]: Active; inhibition [3]: Active; inhibition [4]: Active; inhibition [5]: Active; inhibition [6]: Active; inhibition at 7 µg/mL [15]: 50%; Activity [18]: 70% |
| CC[C@H]1OC(=O)[C@H](C)[C@@H](O[C@H]2C[C@@](C)(OC)[C@@H](O)[C@H](C)O2)[C@H](C)[C@@H](O[C@@H]2O[C@H](C)C[C@H](N(C)C)[C@H]2O)[C@](C)(O)C[C@@H](C)C(=O)[C@H](C)[C@@H](O)[C@]1(C)O [ERYTHROMYCIN] | Active | Active | Active | Active | Active | Active | Active | Active | Active | Active | inhibition [19]: Active; inhibition [20]: Active; inhibition [21]: Active; inhibition [22]: Active; Activity [23]: Active; inhibition [24]: Active; inhibition at 100 µg/mL [25]: 30%; inhibition at 7 µg/mL [26]: 60%; MIC [27]: 512 µg/mL (≈ 698 µM); MIC [28]: 512 µg/mL (≈ 698 µM); MIC [29]: 512 µg/mL (≈ 698 µM); Activity [30]: 70% |
